Holding throughout (type): functional
What all share (conditions): ATCC 32264, 48 h

In test [1] the test system is Cryptococcus neoformans. In words: Antifungal activity against Cryptococcus neoformans ATCC 32264 assessed as inhibition of fungal growth at 200 uM after 48 hrs by microbroth dilution method. The method in brief:
(§1)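 Cryptococcus run by CLSI M-27 A2 microbroth dilution in RPMI-1640. Peptide was diluted from DMSO stock to final 200, 100, 50, 25, 12.5, 6.25 and 3.125 µM. Inoculum was 1–5 × 10^3 CFU/ml from 24 h, 35 °C Sabouraud-chloramphenicol slants. Incubation was 48 h at 35 °C, moist and dark. % inhibition was taken from OD405 against a DMSO-containing growth control. Amphotericin B served as the positive control; tests in duplicate.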
A general note: In broth dilution the organism is exposed to a series of concentrations in liquid medium.

Test [2] has as its system Cryptococcus neoformans. In words: Antifungal activity against Cryptococcus neoformans ATCC 32264 assessed as inhibition of fungal growth at 100 uM after 48 hrs by microbroth dilution method. Summed up:
as §1

The subject of test [3] is Cryptococcus neoformans. The test is described as follows: Antifungal activity against Cryptococcus neoformans ATCC 32264 assessed as inhibition of fungal growth at 50 uM after 48 hrs by microbroth dilution method. Summed up: as §1
Test [4] relates to Cryptococcus neoformans. The test is described as follows: Antifungal activity against Cryptococcus neoformans ATCC 32264 assessed as inhibition of fungal growth at 25 uM after 48 hrs by microbroth dilution method. Summed up:
as §1

Test [5] relates to Cryptococcus neoformans. The test is described as follows: Antifungal activity against Cryptococcus neoformans ATCC 32264 assessed as inhibition of fungal growth at 12.5 uM after 48 hrs by microbroth dilution method. The method in brief:
as §1

The test system of test [6] is Cryptococcus neoformans. In words: Antifungal activity against Cryptococcus neoformans ATCC 32264 assessed as inhibition of fungal growth at 6.25 uM after 48 hrs by microbroth dilution method. Summed up:
as §1

Test [7] has as its system Cryptococcus neoformans. In words: Antifungal activity against Cryptococcus neoformans ATCC 32264 assessed as inhibition of fungal growth at 3.125 uM after 48 hrs by microbroth dilution method. The method in brief: as §1

Seven molecules from ChEMBL document CHEMBL1157699, “New small-size peptides possessing antifungal activity” (Bioorg Med Chem, 2010) can be followed below.

Structures are written as SMILES. Residues, ends and D or L forms follow the SMILES beside them.

By inhibition is commonly meant the change of the read-out against control, counted positive when it falls. Turning to `C[C@H](N)C(=O)N[C@@H](C)C(=O)N[C@@H](C)C(=O)N[C@@H](C)C(N)=O` (H-AAAA-NH2), in the test on Cryptococcus neoformans [1], the inhibition at 200 µM is 25%. The inhibition at 100 µM in the test with Cryptococcus neoformans [2] was determined as 24.6%. For the same molecule, in the test on Cryptococcus neoformans [3], the inhibition at 50 µM was 17.3%. Also, in the test on Cryptococcus neoformans [4], the inhibition at 25 µM is 20.4%. Further, the inhibition at 12.5 µM in the test with Cryptococcus neoformans [5] amounted to 11.8%. In addition, the inhibition at 6.25 µM in the test with Cryptococcus neoformans [6] amounted to 12.4%. Besides, in the test with Cryptococcus neoformans [7], the inhibition at 3.125 µM is 5.93%.

On to `C[C@H](N)C(=O)N[C@@H](C)C(=O)N[C@@H](C)C(=O)N[C@@H](CCCCN)C(N)=O` (H-AAAK-NH2), for which, in the test with Cryptococcus neoformans [1], the inhibition at 200 µM amounted to 70.6%. Further, the inhibition at 100 µM with Cryptococcus neoformans [2] is 62%. In addition, the inhibition at 50 µM in the test on Cryptococcus neoformans [3] worked out at 57.9%. For the same molecule, the inhibition at 25 µM in the test on Cryptococcus neoformans [4] worked out at 43%. For the same molecule, in the test with Cryptococcus neoformans [5], the inhibition at 12.5 µM worked out at 31.1%. Also, in the test with Cryptococcus neoformans [6], the inhibition at 6.25 µM worked out at 0%. Besides, the inhibition at 3.125 µM in the test on Cryptococcus neoformans [7] was found to be 0%.

On to `CC[C@H](C)[C@H](NC(=O)[C@@H](N)CCCCN)C(=O)N[C@@H](CCC(N)=O)C(=O)N[C@@H](CCCNC(=N)N)C(N)=O` (H-KIQR-NH2), for which the inhibition at 200 µM in the test on Cryptococcus neoformans [1] was determined as 47.6%. Also, the inhibition at 100 µM in the test with Cryptococcus neoformans [2] came to 44.1%. Besides, in the test on Cryptococcus neoformans [3], the inhibition at 50 µM was determined as 30.9%. In the test with Cryptococcus neoformans [4], the inhibition at 25 µM amounted to 26.9%. Moreover, in the test on Cryptococcus neoformans [5], the inhibition at 12.5 µM came out at 25.1%. In the test on Cryptococcus neoformans [6], the inhibition at 6.25 µM was 21.2%. In addition, in the test with Cryptococcus neoformans [7], the inhibition at 3.125 µM amounted to 20.9%.

On to `CC[C@H](C)[C@H](NC(=O)[C@H](CCC(N)=O)NC(=O)[C@@H](N)CCCCN)C(=O)N[C@@H](CCCCN)C(N)=O` (H-KQIK-NH2), for which the inhibition at 200 µM in the test with Cryptococcus neoformans [1] is 3.72%. For the same molecule, in the test with Cryptococcus neoformans [2], the inhibition at 100 µM was 0%. Moreover, in the test on Cryptococcus neoformans [3], the inhibition at 50 µM is 0%. Also, the inhibition at 25 µM in the test with Cryptococcus neoformans [4] is 0%. The inhibition at 12.5 µM in the test on Cryptococcus neoformans [5] was found to be 0%. In the test with Cryptococcus neoformans [6], the inhibition at 6.25 µM was determined as 0%. Further, the inhibition at 3.125 µM in the test with Cryptococcus neoformans [7] was 0%.

`C[C@H](NC(=O)[C@H](C)NC(=O)[C@H](C)NC(=O)[C@@H](N)CCCNC(=N)N)C(N)=O` (H-RAAA-NH2): the inhibition at 200 µM in the test with Cryptococcus neoformans [1] came out at 38.4%. Moreover, the inhibition at 100 µM in the test with Cryptococcus neoformans [2] was 8.45%. In the test with Cryptococcus neoformans [3], the inhibition at 50 µM came out at 8.43%. Moreover, the inhibition at 25 µM in the test on Cryptococcus neoformans [4] was found to be 8.9%. Further, the inhibition at 12.5 µM in the test on Cryptococcus neoformans [5] came to 6.08%. For the same molecule, the inhibition at 6.25 µM with Cryptococcus neoformans [6] amounted to 4.96%. Also, the inhibition at 3.125 µM in the test with Cryptococcus neoformans [7] is 0%.

As to `C[C@H](NC(=O)[C@H](C)NC(=O)[C@@H](N)CCCNC(=N)N)C(=O)N[C@@H](CCCCN)C(N)=O` (H-RAAK-NH2), in the test on Cryptococcus neoformans [1], the inhibition at 200 µM was determined as 78.6%. For the same molecule, the inhibition at 100 µM in the test with Cryptococcus neoformans [2] turned out to be 69.7%. In addition, in the test with Cryptococcus neoformans [3], the inhibition at 50 µM was 67.5%. The inhibition at 25 µM with Cryptococcus neoformans [4] worked out at 39.1%. The inhibition at 12.5 µM with Cryptococcus neoformans [5] was 26.3%. In addition, the inhibition at 6.25 µM in the test on Cryptococcus neoformans [6] stood at 14.1%. For the same molecule, the inhibition at 3.125 µM with Cryptococcus neoformans [7] turned out to be 0%.

As for `CC[C@H](C)[C@H](NC(=O)[C@H](C)NC(=O)[C@@H](N)CCCNC(=N)N)C(=O)N[C@@H](CCCCN)C(N)=O` (H-RAIK-NH2), in the test on Cryptococcus neoformans [1], the inhibition at 200 µM worked out at 34.6%. The inhibition at 100 µM in the test with Cryptococcus neoformans [2] turned out to be 29.1%. Also, in the test with Cryptococcus neoformans [3], the inhibition at 50 µM was determined as 0%. Also, the inhibition at 25 µM with Cryptococcus neoformans [4] was 0%. Also, the inhibition at 12.5 µM in the test on Cryptococcus neoformans [5] was found to be 0%. The inhibition at 6.25 µM in the test with Cryptococcus neoformans [6] stood at 0%. For the same molecule, the inhibition at 3.125 µM with Cryptococcus neoformans [7] amounted to 0%.
